Test results taken from article PMC2699564 (Journal of medicinal chemistry, 2009).

How the values were obtained:
[1] = test system: RIF tumors; assay: In vivo biodistribution of ^124I-labeled compounds; set-up: species or system C3H mice; conditions: for liver and spleen uptake compared among compounds 1-3: C3H mice; for liver and spleen uptake compared among compounds 1-3 / tumor uptake compared among compounds 1-3: 24-96 h post injection; for tumor uptake compared among compounds 1-3 / tumor uptake: RIF tumor; for tumor uptake: ^124I-labeled, i.v.
How it was run: (§1)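 ¹²⁴I-labeled test compound (radiochemical purity >95%, in saline with 10% ethanol) given via tail vein at 15–200 μCi; 3–4 mice per compound/time point. Sacrificed at 24, 48, 72 and 96 h. Blood, tumor, heart, liver, spleen, kidney, lung, muscle, gut and stomach removed and weighed. Activity measured by gamma well counter; uptake expressed as %ID/g; mean of 3 or 4 mice.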

[2] = test system: RIF cells; assay: In vitro cell uptake by fluorescence, RIF cells; type: cell-based
How it was run: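 RIF cells incubated with test compound; cellular uptake read by fluorescence at 3 and 24 h post-incubation.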

[3] = test system: radiation-induce fibrosarcoma (RIF) cells; assay: In vitro photosensitizing efficacy; type: cell-based; conditions: 24 h incubation, 0.25 μM (Figure 8), light 0-4 J/cm^2, MTT
[4] = test system: RIF tumors; assay: In vivo PDT efficacy; set-up: species or system C3H mice; conditions: for toxicity (deaths post PDT): 135 J/cm^2, five mice/group; for tumor free mice (tumor cure) / tumor free mice (tumor cure) at day 60: 665 nm, 135 J/cm^2, 75 mW/cm^2 at 24 h post-injection, five mice/group
How it was run: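 Female C3H/HeJ mice received 2×10^5 RIF cells intradermally in HBSS lacking Ca²⁺/Mg²⁺. At 4–5 mm tumors, hair was removed and test compound given i.v. the day before light, at 0.5, 1.0 or 1.5 μmol/kg, five mice/group. At 24 h, mice were restrained unanaesthetised and tumor irradiated with dye laser at 665 nm: 1 cm², 75 mW/cm², 135 J/cm², 30 min. Mice were watched daily for weight loss, scabbing and regrowth; V = (L × W²)/2. Sacrificed at 400 mm³; cured if no regrowth by day 60.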

[5] = test system: Colon-26 cells; assay: In vitro cell uptake, Colon-26 cells; type: cell-based
[6] = test system: Colon-26 tumors; assay: In vivo biodistribution of ^124I-labeled 1; set-up: species or system BALB/c mice; conditions: for tumor uptake: Colon-26 tumor, ^124I-labeled, i.v.
How it was run: as §1

[7] = test system: RIF tumor; assay: microPET imaging, RUV and relative tumor activity, RIF tumor; type: in vivo
[8] = test system: Colon-26 tumor; assay: microPET imaging, RUV and relative tumor activity, Colon-26 tumor; type: in vivo

With CCC1=C(C)c2cc3[nH]c(cc4nc(c5c6[nH]c(cc1n2)c(C)c6C(=O)C5)[C@@H](CCC(=O)N[C@@H]1O[C@H](CO)[C@H](O)[C@H](O)[C@H]1O)[C@@H]4C)c(C)c3C(C)OCc1cccc([124I])c1 (some centres unmarked) [Compound 3, {1′-(m-iodobenzyloxy)ethyl}-17[2]-(1-amino-1-deoxy)galactosamide-pyro pheophorbide-a] the “liver and spleen uptake compared among compounds 1-3” value [1] was “considerably higher liver and spleen uptake at all time points”, the “tumor uptake compared among compounds 1-3” value [1] was “higher uptake values at the 72 and 96 hrs time points” and the “cell uptake compared to compound 1” value [2] was “higher uptake”. For the same compound, the “in vitro PDT efficacy compared to 1” value [3] was “more effective than the corresponding non-carbohydrate analog 1”, the “toxicity (deaths post PDT)” value ([4]; 1.00 μmole/kg i.v.) was “all five mice died within 24h post PDT” and the “toxicity (deaths post PDT)” value ([4]; 1.5 μmol/kg i.v.) was “all five mice died within 24 h post light treatment”. For the same compound, the “cell uptake compared to compound 1” value [5] was “higher uptake”.
With CCC1=C(C)c2cc3[nH]c(cc4nc(c5c6[nH]c(cc1n2)c(C)c6C(=O)C5)[C@@H](CCC(=O)N[C@@H]1[C@@H](O)[C@H](O)[C@@H](CO)O[C@H]1O)[C@@H]4C)c(C)c3C(C)OCc1cccc([124I])c1 (some centres unmarked) [Compound 2, 3-{1′-(m-iodobenzyloxy)ethyl}-17[2]-(2-amino-2-deoxy)glucosamide-pyropheo phorbide-a] the “liver and spleen uptake compared among compounds 1-3” value [1] was “lower spleen and liver uptake than 3 but higher than that of 1”, the “tumor uptake compared among compounds 1-3” value [1] was “least tumor uptake among all compounds at all time points” and the “cell uptake compared to compound 1” value [2] was “higher uptake”. The “in vitro PDT efficacy compared to 1” value [3] was “more effective than the corresponding non-carbohydrate analog 1”, the “tumor free mice (tumor cure)” value ([4]; 0.50 μmole/kg i.v.) was “one out of five mice was tumor free” and the “tumor free mice (tumor cure)” value ([4]; 1.00 μmole/kg i.v.) was “two out of five mice were tumor free”. The “toxicity (deaths post PDT)” value ([4]; 1.5 μmol/kg i.v.) was “two mice died within 24 h post PDT”, the “tumor free mice (tumor cure) at day 60” value ([4]; 1.5 μmol/kg i.v.) was “two out of remaining three mice were tumor free” and the “cell uptake compared to compound 1” value [5] was “higher uptake”.
With CCC1=C(C)c2cc3[nH]c(cc4nc(c5c6[nH]c(cc1n2)c(C)c6C(=O)C5)[C@@H](CCC(=O)OC)[C@@H]4C)c(C)c3C(C)OCc1cccc([124I])c1 (some centres unmarked) [Compound 1, 3-{1′-(m-iodobenzyloxy)ethyl}pyropheophorbide-a methyl ester] the “tumor uptake compared among compounds 1-3” value [1] was “highest tumor uptake value at 24 and 48 hrs time points”, the tumor uptake ([1]; 24 h post injection) was 4.1 %ID/g and the tumor uptake ([1]; 48 h post injection) was 2.1 %ID/g. The tumor uptake ([1]; 72 h post injection) was 0.8 %ID/g, the tumor uptake ([1]; 96 h post injection) was 0.6 %ID/g and the “tumor uptake in Colo-26 relative to RIF” value ([6]; 72 h post injection) was 3 fold. The “tumor uptake in Colo-26 relative to RIF” value ([6]; 96 h post injection) was 3 fold, the tumor uptake ([6]; 24 h post injection) was 4.6 %ID/g and the tumor uptake ([6]; 48 h post injection) was 4.4 %ID/g. For the same compound, the tumor uptake ([6]; 72 h post injection) was 2.5 %ID/g, the tumor uptake ([6]; 96 h post injection) was 2.0 %ID/g and the “blood uptake, BALB/c vs C3H mice” value ([6]; ^124I-labeled 1) was “slightly higher blood uptake in BALB/c mice than C3H mice”. For the same compound, the “uptake in other organs, BALB/c vs C3H mice” value ([6]; ^124I-labeled 1) was “lower uptake in BALB/c mice than the C3H mice”, the “relative tumor activity (tumor activity to whole body activity in image)” value ([7]; RIF tumor, ^124I-1 about constant over three scans in 3 days) was about 0.035 and the “time of best tumor contrast in PET images” value ([7]; both tumor models (RIF and Colon-26), post injection) was 72 h. The “relative tumor activity over time” value ([8]; 24-96 h) was “increasing relative quantity of activity in the tumor”, the “relative uptake value (RUV) compared with RIF tumor” value ([8]; after 48 hours of injection) was “higher RUV values than RIF tumor” and the “tumor free mice (tumor cure)” value ([4]; 1.00 μmole/kg i.v.) was “one out of five mice was tumor free”. For the same compound, the “tumor free mice (tumor cure) at day 60” value ([4]; 1.5 μmol/kg i.v.) was “four out of five mice were tumor free”.
